In assay [1] the test system is Ebolavirus. Nature of the assay: Antiviral activity against Ebolavirus infected in human HeLa cells assessed as reduction in viral replication incubated for 48 hrs by luminescence based assay. The format is functional, organism-based. To be noted: Orthoebolavirus.
Assay [2] is described as follows: Binding affinity to Ebola virus glycoprotein assessed as dissociation constant incubated for 20 to 30 mins by microscale thermophoresis. On the set-up: species or system Ebolavirus. In short, it runs like this: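 EBOV glycoprotein amine-labelled with RED-NHS dye, 2.5 nM final in 10 mM MES pH 5.0, 150 mM NaCl, 170 mM sodium malonate pH 5.2, plus 0.05% Tween 20 and 10 mM BME. 16-point 2-fold series from 250 μM to 7.629 nM, 2.5% DMSO final. Incubated 20–30 min. MST run at 20% excitation, high power, 23.0 °C, in quadruplicate. Kd from mass-action fit of Fnorm, with aggregated or outlier traces removed.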

The term IC50 denotes the concentration at which inhibition is half-maximal. As a reminder, the Kd is the equilibrium constant for the complex coming apart. Regarding `COc1ccc2nc3cc(Cl)ccc3c(Nc3cc(CN4CCCC4)c(O)c(CN4CCCC4)c3)c2n1` [PYRONARIDINE], in assay [1], the IC50 is 820 to 1300 nM. The Kd in assay [2] (read-out: Kd) amounted to 7340 nM. The like results for `CCN(CC)CCOc1ccc2c(c1)C(=O)c1cc(OCCN(CC)CC)ccc1-2` [TILORONE] were, in that order, 1140 to 1480 nM and 731 nM. `NC(=O)c1nc(F)cnc1O` [FAVIPIRAVIR]: the Kd entry in assay [2] was “Not Active”.

In the case of `CN(C)CCOc1ccc(/C(=C(/CCCl)c2ccccc2)c2ccccc2)cc1` [TOREMIFENE], in assay [2] (read-out: Kd), the Kd came out at 24800 nM. On to `CCN(CC)CCCC(C)Nc1c2ccc(Cl)cc2nc2ccc(OC)cc12` (centres undefined) [QUINACRINE], for which the IC50 in assay [1] was in the range of 1050 to 1480 nM. Moreover, the Kd in assay [2] (read-out: Kd) amounted to 7550 nM. In the case of `C[C@H]1[C@H](OC(=O)CCC(=O)O)O[C@@H]2O[C@@]3(C)CC[C@H]4[C@H](C)CC[C@@H]1[C@@]24OO3` [ARTESUNATE], the Kd result in assay [2] is “Not Active”.

The values are drawn from ChEMBL document CHEMBL4619819, “Toward the Target: Tilorone, Quinacrine, and Pyronaridine Bind to Ebola Virus Glycoprotein” (ACS Med Chem Lett, 2020).
